Screening results deposited in PubChem BioAssay by The Scripps Research Institute Molecular Screening Center.
NPY2 pot ag: NPY-Y2 potentiators or agonists, primary screen, cell-based; Neuropeptide Y receptor type 2 (Homo sapiens), P49146; cells expressing NPY-Y2, potentiator/agonist read-out; activation, % at 3.6 µM; hit rate 0.45% among 220,000; in the data active means activation above about 27%;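 further: cells stimulated with NPY near EC25 plus isoproterenol at EC100; 0% = vehicle plus submaximal agonist and 100% = vehicle plus saturating agonist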
NPY-Y1 antag: NPY-Y1 receptor antagonists, primary screen, cell-based; Neuropeptide Y receptor type 1 (Homo sapiens), P25929; HEK293-CNG Y1 cells, membrane potential fluorescence; NPY at EC95, then isoproterenol; AID 1040, 2008; hit rate 1% among 200,000; inhibition, % at 3.6 µM;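 active means inhibition above the campaign mean inhibition of all tested compounds plus 3 SD, cut at about 20% in these data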;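 further: 0% = DMSO wells given NPY plus isoproterenol and 100% = isoproterenol alone without NPY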
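System: HEK293 cells with Y1 receptor plus CNG channel / Probe or stimulus: NPY 25 nM then isoproterenol 1 µM plus Ro 20-1724 25 µM / Compound: one concentration, 3.6 µM, in 0.4% DMSO / Schedule: compound incubation 1 h at room temperature, readout 45 min post-stimulation / Measured by: membrane potential fluorescence / Read-out: % inhibition of NPY effect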
S1P4 agonist: S1P4 receptor agonists, primary screen, cell-based. Sphingosine 1-phosphate receptor 4 (Homo sapiens), O95977. S1P4-expressing cell line, agonist reporter assay. activation, % at 4.98 µM. hit rate 0.35% among 220,000. AID 1509, 2009; in the data active means activation above about 11%;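 further: 0% = DMSO vehicle and 100% = reference agonist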
Target sequence (O95977 whole entry, looked up): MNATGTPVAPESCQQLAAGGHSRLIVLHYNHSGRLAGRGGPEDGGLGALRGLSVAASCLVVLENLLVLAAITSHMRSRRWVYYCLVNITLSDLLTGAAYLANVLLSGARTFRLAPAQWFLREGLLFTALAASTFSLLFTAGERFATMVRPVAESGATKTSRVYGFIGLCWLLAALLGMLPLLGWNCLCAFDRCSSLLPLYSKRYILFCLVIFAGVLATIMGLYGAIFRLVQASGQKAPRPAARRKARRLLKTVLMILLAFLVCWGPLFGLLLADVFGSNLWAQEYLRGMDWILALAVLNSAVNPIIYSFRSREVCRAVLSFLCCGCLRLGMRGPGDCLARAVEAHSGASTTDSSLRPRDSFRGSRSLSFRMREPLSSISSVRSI
NPY1 pot ag: NPY-Y1 receptor potentiators or agonists, primary screen, cell-based. NPY-Y1 expressing cells, potentiator/agonist activation. hit rate 0.37% among 220,000. Neuropeptide Y receptor type 1 (Homo sapiens), P25929. activation, % at 3.6 µM; in the data active means activation above about 33%, passing the limit was not always enough;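 further: cells stimulated with NPY at EC10 then isoproterenol at EC100; 0% = low agonist plus stimulus and 100% = saturating agonist plus stimulus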
NPY Y2 blocker: NPY-Y2 receptor antagonists, primary screen, cell-based. inhibition, % at 2.7 µM. NPY-Y2 expressing cells, antagonist mode. Neuropeptide Y receptor type 2 (Homo sapiens), P49146. AID 793, 2007. hit rate 0.99% among 140,000; in the data active means inhibition above about 17%;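 further: 0% = vehicle with agonist challenge and 100% = reference antagonist with challenge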
S1P4 antagonist: S1P4 receptor antagonists, primary screen, cell-based. Sphingosine 1-phosphate receptor 4 (Homo sapiens), O95977. S1P4-expressing cells, antagonist mode, reporter read-out. inhibition, % at 4.98 µM. hit rate 0.26% among 220,000; in the data active means inhibition above about 29%;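 further: 0% = wells stimulated with agonist and 100% = vehicle wells without agonist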
Active calls of the source: *. Sampled rows, rich in hits. Any-hit rate of the full collection: about 2.4%.

What do the screens show for `O=C(O)CCCNC1=NCCC1`?
NPY2 pot ag: 3.7; NPY-Y1 antag: 42.2*; S1P4 agonist: 1.7; NPY1 pot ag: 16.5; NPY Y2 blocker: 3.8; S1P4 antagonist: -18.9

Results for CC[n+]1c(/C=C2\C=C(C)CC(C)(C)C2)sc2ccccc21 ?
NPY2 pot ag: -8.7; NPY-Y1 antag: 21.8*; S1P4 agonist: 2.2; NPY1 pot ag: -13.4; NPY Y2 blocker: 19.9*; S1P4 antagonist: 4.7

What do the screens show for `CC12CCC(C(=O)N3CCCCC3)([C@H](Br)C1=O)C2(C)C` (some centres not stated)?
NPY2 pot ag: 12.3; S1P4 agonist: -0.8; NPY1 pot ag: 5.2; S1P4 antagonist: 6.1

What do the screens show for `COC(=O)[C@@H]1C(c2c(OC)cc(OC)cc2OC)=NO[C@H]1C(=O)OC`?
NPY2 pot ag: 42.1*; NPY-Y1 antag: -10.0; S1P4 agonist: 0.0; NPY1 pot ag: 55.9*; NPY Y2 blocker: -1.0; S1P4 antagonist: -25.8

Results for O=C(NCc1ccc(-n2cccc2)cc1)c1cccc(F)c1 ?
NPY2 pot ag: 8.3; NPY-Y1 antag: 2.3; S1P4 agonist: -0.8; NPY1 pot ag: 3.0; S1P4 antagonist: -3.3

What do the screens show for `FC(F)(F)c1ccccc1CN1CCN(C2CCCCCC2)CC1`?
NPY2 pot ag: -7.9; NPY-Y1 antag: 23.2*; S1P4 agonist: 0.8; NPY1 pot ag: -7.3; NPY Y2 blocker: 21.9*; S1P4 antagonist: -6.0

Results for OCCC1CN(Cc2nc3c(s2)CCCC3)CCN1Cc1ccccc1 (configuration not stated) ?
NPY2 pot ag: -10.9; S1P4 agonist: -0.9; NPY1 pot ag: -5.3; S1P4 antagonist: 0.3

Results for CC1CCN(C(=S)c2cn(Cc3ccccc3F)c3ccccc23)CC1 ?
NPY2 pot ag: -16.6; NPY-Y1 antag: 45.1*; S1P4 agonist: 0.0; NPY1 pot ag: -6.7; NPY Y2 blocker: 28.8*; S1P4 antagonist: -7.4

Results for O=C1CCC(/C=C/c2ccccc2)=NN1Cc1ccc(Cl)c(Cl)c1 ?
NPY2 pot ag: -10.3; NPY-Y1 antag: 20.4*; S1P4 agonist: -3.0; NPY1 pot ag: -34.0; NPY Y2 blocker: 24.6*; S1P4 antagonist: -11.7

Results for COc1cc(CNCCSc2nnnn2C)cc(Br)c1OCc1ccc(F)cc1 ?
NPY2 pot ag: -9.2; NPY-Y1 antag: 5.4; S1P4 agonist: -2.9; NPY1 pot ag: -22.1; NPY Y2 blocker: 5.8; S1P4 antagonist: -11.7

What do the screens show for `COc1ccc(-c2nnc(SCc3ccccc3)n2N)cc1`?
NPY2 pot ag: -29.3; NPY-Y1 antag: 1.0; S1P4 agonist: 1.5; NPY1 pot ag: 2.6; NPY Y2 blocker: 0.0; S1P4 antagonist: 1.3

Results for CC(C)(C)n1nnnc1C(c1ccc(Cl)cc1)N(Cc1cccnc1)Cc1ccco1 (configuration not stated) ?
NPY2 pot ag: -14.0; NPY-Y1 antag: 24.9*; S1P4 agonist: 2.0; NPY1 pot ag: -23.2; NPY Y2 blocker: 27.7*; S1P4 antagonist: -19.1

How did Cn1ncc(C#N)c1/N=C/N(Cc1ccccc1)Cc1ccccc1 do in these assays?
NPY2 pot ag: -32.3; NPY-Y1 antag: 22.1*; S1P4 agonist: -0.9; NPY1 pot ag: -69.9; NPY Y2 blocker: 25.6*; S1P4 antagonist: -6.1

Results for O=C1CCC(/C=C/c2ccccc2)=NN1Cc1ccccc1Cl ?
NPY2 pot ag: -7.1; NPY-Y1 antag: 3.8; S1P4 agonist: 1.6; NPY1 pot ag: 1.2; NPY Y2 blocker: 2.1; S1P4 antagonist: -3.8

What do the screens show for `CCN(CC)CCn1c(NCc2nc3ccccc3n2Cc2ccccc2)nc2ccccc21`?
NPY2 pot ag: -1.5; NPY-Y1 antag: 21.8*; S1P4 agonist: -1.9; NPY1 pot ag: -45.5; NPY Y2 blocker: 18.5*; S1P4 antagonist: -4.4

What do the screens show for `Cc1ccc(C)n1-c1ccc(C(=O)N/N=C/c2ccncc2)cc1`?
NPY2 pot ag: -5.2; NPY-Y1 antag: 4.5; S1P4 agonist: 1.8; NPY1 pot ag: 7.8; S1P4 antagonist: -30.0

Results for C(=N\Nc1nc2ccccc2[nH]1)/c1c[nH]c2ccccc12 ?
NPY2 pot ag: 34.2*; NPY-Y1 antag: -6.1; S1P4 agonist: 3.2; NPY1 pot ag: 43.6*; NPY Y2 blocker: -0.3; S1P4 antagonist: -25.8

How did O=C(c1cnccn1)N(Cc1cccs1)C1(C(=O)NC2CCCCC2)CCCCC1 do in these assays?
NPY2 pot ag: -18.7; NPY-Y1 antag: 38.2*; S1P4 agonist: 1.6; NPY1 pot ag: -38.0; NPY Y2 blocker: 20.8*; S1P4 antagonist: -1.9

How did c1ccc2c(c1)oc1c(N3CCOCC3)ncnc12 do in these assays?
NPY2 pot ag: 2.0; NPY-Y1 antag: 2.6; S1P4 agonist: -0.9; NPY1 pot ag: -12.3; NPY Y2 blocker: 2.9; S1P4 antagonist: -1.5

How did COc1ccccc1CC(=O)Nc1ccc(-c2noc(COc3cccc(C)c3C)n2)cc1 do in these assays?
NPY2 pot ag: -23.0; NPY-Y1 antag: 33.3*; S1P4 agonist: -2.0; NPY1 pot ag: 9.9; NPY Y2 blocker: 22.5*; S1P4 antagonist: -6.1

How did CC1=C/C(=N\OS(=O)(=O)c2ccccc2)C(C)=CC1=O do in these assays?
NPY2 pot ag: 57.0*; NPY-Y1 antag: -8.3; S1P4 agonist: -3.2; NPY1 pot ag: 54.3*; NPY Y2 blocker: 2.0; S1P4 antagonist: 28.6

How did CCNC(=O)NC(=O)COC(=O)CCCc1nc2ccccc2s1 do in these assays?
NPY2 pot ag: -11.8; NPY-Y1 antag: 1.7; S1P4 agonist: 0.5; NPY1 pot ag: -20.6; S1P4 antagonist: -27.4

What do the screens show for `CCn1cnc2cc([N+](=O)[O-])ccc21`?
NPY2 pot ag: 1.5; NPY-Y1 antag: 4.2; S1P4 agonist: 1.2; NPY1 pot ag: 17.1; S1P4 antagonist: 21.5

What do the screens show for `Cc1onc(-c2ccccc2)c1CNS(=O)(=O)c1cccc(Br)c1`?
NPY2 pot ag: 3.3; S1P4 agonist: 2.0; NPY1 pot ag: 13.5; S1P4 antagonist: -1.2

Results for COc1ccccc1N1CC=C(c2cccc([N+](=O)[O-])c2)NC1=O ?
NPY2 pot ag: -12.5; S1P4 agonist: -0.2; NPY1 pot ag: -8.1; S1P4 antagonist: 12.7
